The values below come from ChEMBL document CHEMBL1221318, “Two distinct classes of novel pyrazolinecarboxamides as potent cannabinoid CB1 receptor agonists” (Bioorg Med Chem Lett, 2010).

Structures are written as SMILES. Calls of active or inactive are those of the source. The calls are words filed in the database; no cut-off is given here.

Test [1] has as its target T1, Cannabinoid receptor 1 (Homo sapiens, UniProt P21554). Kind of test: Agonist activity at human recombinant CB1 receptor expressed in CHO cells assessed as effect on CP-55940 induced PLA2 activation by [3H]arachidonic acid release assay. Type of test: functional, cell-based. The settings on record: for Kb: read-out: pA2 (converted).
Test [2] addresses T2, Cannabinoid receptor 2 (Homo sapiens, UniProt P34972). The experiment in a line: Displacement of [3H]CP-55940 from human recombinant CB2 receptor expressed in CHO cells. Type of test: cell-based. (In general: In a radioligand displacement assay an active substance lowers the binding of a labelled ligand.)
For test [3], the target named is T1, Cannabinoid receptor 1. The experiment in a line: Displacement of [3H]CP-55940 from human recombinant CB1 receptor expressed in CHO cells. It is filed as cell-based.
In the next test the test system is Rattus norvegicus. Kind of test: Neuroprotective activity in Lewis rat assessed as reduction of experimental autoallergic encephalomyelitis-induced motor deficits at 20 mg/kg, po qd for 11 days. It is filed as functional, organism-based. On the set-up: dose 20 mg/kg. The method in brief:
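Male Lewis rats, 175–225 g, inoculated day 0 by subcutaneous hind-paw injection, under isoflurane, of a saline emulsion of complete Freund adjuvant, M. tuberculosis H37RA and guinea pig myelin basic protein. Oral dosing once daily from day one. Motor dysfunction scored daily on a 0–10 scale, with body weights; paralysis intensity analysed as AUC and average score.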

Test [4] addresses T2, Cannabinoid receptor 2. The experiment in a line: Inverse agonist activity at human recombinant CB2 receptor expressed in CHOK1 cells assessed as effect on forskolin-stimulated adenylate cyclase activity by cAMP accumulation assay. It is filed as functional, cell-based, CHO-K1. Put shortly: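 CHO-K1 cells expressing human CB2, grown in serum-supplemented medium with glutamine, Hygromycin B and G418 at 37 °C, 5% CO2. Confluent cells loaded with [3H]adenine for 2 h, then 20 min in PBS with 1 mM IBMX and 3×10^-7 M forskolin ± compound (10^-10–10^-6 M). Stopped with TCA; [3H]cAMP/[3H]ATP separated on Dowex/alumina, scintillation counted, basal subtracted; […], two independent experiments in triplicate.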
For orientation: cAMP levels reflect the balance of adenylyl cyclase and phosphodiesterase activity.

What is called EC50 is the concentration that produces a half-maximal response. As usually defined, the Ki is the equilibrium dissociation constant of an inhibitor or competing ligand from its target. Usually pA2 stands for a measure of antagonist potency on a negative log scale.

T2 sequence (P34972 whole entry): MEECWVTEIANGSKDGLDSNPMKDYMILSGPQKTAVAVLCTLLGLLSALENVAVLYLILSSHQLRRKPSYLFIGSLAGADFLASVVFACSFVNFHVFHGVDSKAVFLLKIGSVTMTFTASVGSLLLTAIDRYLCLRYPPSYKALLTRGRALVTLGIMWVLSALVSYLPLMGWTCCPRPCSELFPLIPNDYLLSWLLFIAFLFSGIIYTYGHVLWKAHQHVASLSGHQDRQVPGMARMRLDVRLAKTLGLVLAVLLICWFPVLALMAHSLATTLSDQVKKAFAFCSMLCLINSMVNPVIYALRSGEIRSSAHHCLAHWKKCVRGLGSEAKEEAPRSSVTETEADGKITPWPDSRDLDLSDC
T1 sequence (P21554 whole entry): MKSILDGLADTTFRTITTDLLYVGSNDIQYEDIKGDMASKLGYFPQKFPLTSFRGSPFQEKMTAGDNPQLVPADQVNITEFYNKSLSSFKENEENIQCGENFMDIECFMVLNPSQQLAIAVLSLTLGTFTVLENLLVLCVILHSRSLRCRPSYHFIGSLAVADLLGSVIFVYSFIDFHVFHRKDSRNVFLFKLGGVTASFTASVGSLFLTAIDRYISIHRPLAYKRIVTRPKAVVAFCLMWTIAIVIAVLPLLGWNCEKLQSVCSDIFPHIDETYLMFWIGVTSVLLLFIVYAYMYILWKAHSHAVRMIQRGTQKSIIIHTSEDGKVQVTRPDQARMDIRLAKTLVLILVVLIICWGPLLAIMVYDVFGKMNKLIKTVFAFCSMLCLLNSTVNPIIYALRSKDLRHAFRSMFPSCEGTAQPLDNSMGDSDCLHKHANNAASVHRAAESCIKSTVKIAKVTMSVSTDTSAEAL

As for `CCCCCN1N=C(C(=O)NC(C)(C)c2ccc(F)cc2)CC1c1ccccc1` (stereo unspecified), the EC50 at Cannabinoid receptor 1 [1] is 3.98 nM. Further, the Kb at Cannabinoid receptor 1 [1] is 7.94 nM. Also, the values for the Ki at Cannabinoid receptor 2 [2] and at Cannabinoid receptor 1 [3] were 121 nM and 118 nM, respectively.
In the case of `CCCCCC1=NN(C(=O)N[C@H]2CC3CC[C@]2(C)C3(C)C)CC1c1ccccc1` (single isomer, unassigned), on Cannabinoid receptor 1 [1], the EC50 was 158 nM. The Ki on Cannabinoid receptor 2 [2] was 36 nM; on Cannabinoid receptor 1 [3] it was 46.8 nM.
For the compound `CCCCC1=NN(C(=O)N[C@H]2C[C@H]3CC[C@]2(C)C3(C)C)C(C)(C)C1c1ccccc1` (stereo partly specified), the Ki was determined as 3.4 nM on Cannabinoid receptor 2 [2] and 16.1 nM at Cannabinoid receptor 1 [3].
On the same counts, the results for `CCCCCC1=NN(C(=O)NCC2CCCCC2)CC1c1ccccc1` (stereo unspecified) are 53 nM and 15.3 nM.
On the same counts, the results for `CCCCCC1=NN(C(=O)NC2CCCCC2)CC1c1ccccc1` (stereo unspecified) are 79 nM and 52 nM.
Turning to `CCCCCN1N=C(C(=O)NC2C3CC4CC(C3)CC2C4)CC1c1ccccc1` (stereo unspecified), the Kb on Cannabinoid receptor 1 [1] was 7.94 nM. The values for the Ki at Cannabinoid receptor 2 [2] and on Cannabinoid receptor 1 [3] were 7.1 nM and 9.2 nM, respectively.
For `CCCCCC1=NN(C(=O)NC23CC4CC(CC(C4)C2)C3)CC1c1ccccc1` (stereo unspecified), the EC50 at Cannabinoid receptor 1 [1] is 398 nM. Besides, the Ki was determined as 14.9 nM at Cannabinoid receptor 2 [2] and 68 nM at Cannabinoid receptor 1 [3].
On the same counts, the results for `CCCCC1=NN(C(=O)NC(C)(C)c2ccc(F)cc2)CC1c1ccccc1F` (stereo unspecified) are 126 nM, 89 nM and 32 nM.
With `CCCCCC1=NN(C(=O)NCC23CC4CC(CC(C4)C2)C3)CC1c1ccccc1` (stereo unspecified), the Ki at Cannabinoid receptor 1 [3] is 16.1 nM.
Turning to `CCCCCC1=NN(C(=O)NC2CCCCCC2)CC1c1ccccc1` (stereo unspecified), the Ki on Cannabinoid receptor 2 [2] came out at 19.8 nM; at Cannabinoid receptor 1 [3], 15.3 nM.
As for `CCCCCC1=NN(C(=O)NC2C3CC4CC(C3)CC2C4)CC1c1ccccc1` (stereo unspecified), the EC50 at Cannabinoid receptor 1 [1] was 25.1 nM. Further, the Ki at Cannabinoid receptor 2 [2] turned out to be 6.3 nM; at Cannabinoid receptor 1 [3], 6.4 nM.
For `CCCCCC1=NN(C(=O)Nc2ccccc2C(F)(F)F)CC1c1ccccc1` (stereo unspecified), the results for the Ki on Cannabinoid receptor 2 [2] and at Cannabinoid receptor 1 [3] were 15 nM and 70 nM, respectively.
In the case of `CCCCCC1=NN(C(=O)NC2C[C@H]3CCC2(C)C3(C)C)CC1c1ccccc1` (single isomer, unassigned), in the test on Rattus norvegicus, the result was Active. Moreover, the EC50 on Cannabinoid receptor 2 [4] is 3.16 nM; at Cannabinoid receptor 1 [1] it was 3.98 nM. Also, the pA2 on Cannabinoid receptor 1 [1] (cho) amounted to 8.1. Moreover, the Ki at Cannabinoid receptor 2 [2] was 5.3 nM; at Cannabinoid receptor 1 [3] it was 8.3 nM.
For `CCCCCC1=NN(C(=O)NC[C@@H]2CC[C@H]3C[C@@H]2C3(C)C)CC1c1ccccc1` (stereo partly specified), the EC50 at Cannabinoid receptor 1 [1] is 2000 nM. The Ki on Cannabinoid receptor 2 [2] amounted to 13.3 nM; at Cannabinoid receptor 1 [3] it was 15.6 nM.
On the same counts, the results for `CCCCC1=NN(C(=O)NC(C)(C)c2ccccc2)CC1c1ccccc1` (stereo unspecified) are 3.98 nM, 35.6 nM and 14.2 nM.
With `CCCCCC1=NN(C(=O)N[C@H]2C[C@H]3CC[C@]2(C)C3(C)C)CC1c1ccccc1` (stereo in doubt; 9), on Cannabinoid receptor 1 [1], the EC50 is 0.631 nM and the Kb was 7.94 nM. For the same compound, on Cannabinoid receptor 2 [2], the Ki was 7.4 nM. In addition, the Ki at Cannabinoid receptor 1 [3] amounted to 28.5 nM.
Take `CCCCC1=NN(C(=O)NC(C)(C)c2ccccc2)CC1c1ccsc1` (stereo unspecified): on Cannabinoid receptor 1 [1], the EC50 was 39.8 nM. Besides, the figures for the Ki at Cannabinoid receptor 2 [2] and on Cannabinoid receptor 1 [3] were 62 nM and 19.3 nM, respectively.
On the same counts, the results for `CCCCCC1=NN(C(=O)NC(C)(C)c2ccccc2)CC1c1ccccc1` (stereo unspecified) are 3.98 nM, 17.6 nM and 3.26 nM.
On the same counts, the results for `CCCCCC1=NN(C(=O)c2cccc3ccccc23)CC1c1ccccc1` (stereo unspecified) are 31.6 nM, 103 nM and 164 nM.
On the same counts, the results for `CCCCCCC(C)(C)c1cc(O)c2c(c1)OC(C)(C)[C@@H]1CCC(=O)C[C@@H]21` [NABILONE] are 3.98 nM, 17.6 nM and 5.1 nM.
For `CCCCC1=NN(C(=O)NC(C)(C)c2ccccc2)C(C)(C)C1c1ccccc1` (stereo unspecified), the Ki turned out to be 11.9 nM at Cannabinoid receptor 2 [2] and 9 nM at Cannabinoid receptor 1 [3].
As to `CCCCCC1=NN(C(=O)NC2CCCCCCC2)CC1c1ccccc1` (stereo unspecified), the Ki at Cannabinoid receptor 2 [2] was 26.6 nM; at Cannabinoid receptor 1 [3], 11.9 nM.
As to `CCCCC1=NN(C(=O)NC(C)(C)c2ccc(F)cc2)CC1c1cccc(F)c1` (stereo unspecified), the EC50 on Cannabinoid receptor 1 [1] was 100 nM. In addition, the Ki at Cannabinoid receptor 2 [2] came out at 74 nM; on Cannabinoid receptor 1 [3] it was 44.9 nM.
On to `CCCCCC1=NN(C(=O)NC2CCCc3ccccc32)CC1c1ccccc1` (stereo unspecified), for which the Ki at Cannabinoid receptor 2 [2] worked out at 22.5 nM; at Cannabinoid receptor 1 [3], 33.1 nM.
For the compound `CCCCCN1N=C(C(=O)N[C@H]2C[C@H]3CC[C@]2(C)C3(C)C)CC1c1ccccc1` (stereo partly specified), the EC50 on Cannabinoid receptor 1 [1] is 5.01 nM. The Kb on Cannabinoid receptor 1 [1] is 7.94 nM. Besides, the Ki on Cannabinoid receptor 2 [2] was 20.1 nM; at Cannabinoid receptor 1 [3], 4.7 nM.
The matching figures for `CCCCCN1N=C(C(=O)N[C@H]2C[C@H]3CC[C@]2(C)C3(C)C)CC1c1ccccc1F` (stereo partly specified): 3.98 nM, 7.94 nM, 9.1 nM and 6.1 nM.
Consider `CCCCCC1=NN(C(=O)Nc2cccc3ccccc23)CC1c1ccccc1` (stereo unspecified), for which the EC50 on Cannabinoid receptor 1 [1] was 1580 nM. Also, the Ki turned out to be 36.6 nM at Cannabinoid receptor 2 [2] and 7.4 nM on Cannabinoid receptor 1 [3].
The matching figures for `CCCCCC1=NN(C(=O)NCc2ccccc2)CC1c1ccccc1` (stereo unspecified): 398 nM, 260 nM and 51 nM.
